Data set [1] in a line: Aqueous solubility of the compound at pH 7. Type of data set: physicochemical.
Another data set has as its target T1, Adenosine deaminase (Bos taurus, UniProt P56658).
T1 sequence (P56658 whole entry): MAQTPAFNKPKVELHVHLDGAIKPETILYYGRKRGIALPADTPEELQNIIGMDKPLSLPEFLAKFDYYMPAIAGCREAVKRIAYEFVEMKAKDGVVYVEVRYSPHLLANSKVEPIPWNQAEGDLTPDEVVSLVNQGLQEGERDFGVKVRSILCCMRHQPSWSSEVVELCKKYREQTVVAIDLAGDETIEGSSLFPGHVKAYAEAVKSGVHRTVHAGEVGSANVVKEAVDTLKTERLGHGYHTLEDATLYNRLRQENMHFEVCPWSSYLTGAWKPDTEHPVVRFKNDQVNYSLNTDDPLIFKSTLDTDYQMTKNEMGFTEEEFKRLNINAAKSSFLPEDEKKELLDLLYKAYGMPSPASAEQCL
Nature of the data set: Activity of calf mucosal adenosine deaminase assessed as enzyme-mediated drug metabolism by liquid chromatographic analysis. The following applies: cattle. Type of data set: ADME. The method in brief:
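Drug exposed to the deaminase, with enzyme level also raised 10- and 100-fold. Reaction mixtures analysed by reverse-phase C18 LC (aqueous acetonitrile eluent, 254-nm UV detection) for unchanged substrate.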

Data set [2] has as its system Human alphaherpesvirus 1. Nature of the data set: Antiviral activity against Herpes simplex virus 1 assessed as plaque reduction at 0.17 x 10^-5 M by cell-based assay relative to control. Type of data set: functional. The method, boiled down:
(§1)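 HSV-1 plaque-reduction assay by the Hsiung–Melnick procedure. Challenge was 125-300 plaque-forming units. An ara-A control was run alongside each sample at the same molar concentration with an identical virus challenge. Data were confirmed by duplicate assay (±10%).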

The test system of data set [3] is Human alphaherpesvirus 1. Nature of the data set: Antiviral activity against Herpes simplex virus 1 assessed as plaque reduction at 1.71 x 10^-5 M by cell-based assay relative to vidarabine. Type of data set: functional. The method, boiled down: as §1
For data set [4], the system named is Human alphaherpesvirus 1. Nature of the data set: Antiviral activity against Herpes simplex virus 1 assessed as plaque reduction at 0.17 x 10^-5 M by cell-based assay relative to vidarabine. Type of data set: functional. The method, boiled down:
as §1

Data set [5] deals with Human alphaherpesvirus 1. Nature of the data set: Antiviral activity against Herpes simplex virus 1 assessed as plaque reduction at 1.67 x 10^-5 M by cell-based assay relative to control. The format is functional. The method, boiled down: as §1
Data set [6] deals with Human alphaherpesvirus 1. Nature of the data set: Antiviral activity against Herpes simplex virus 1 assessed as plaque reduction at 1.67 x 10^-5 M by cell-based assay relative to vidarabine. Type of data set: functional. The method in brief:
as §1

The test system of data set [7] is Human alphaherpesvirus 1. Nature of the data set: Antiviral activity against Herpes simplex virus 1 assessed as plaque reduction at 0.18 x 10^-5 M by cell-based assay relative to control. Type of data set: functional. The method in brief: as §1
The subject of data set [8] is Human alphaherpesvirus 1. Nature of the data set: Antiviral activity against Herpes simplex virus 1 assessed as plaque reduction at 0.18 x 10^-5 M by cell-based assay relative to vidarabine. The format is functional. The method, boiled down: as §1
Data set [9] deals with Human alphaherpesvirus 1. Nature of the data set: Antiviral activity against Herpes simplex virus 1 assessed as plaque reduction at 1.76 x 10^-5 M by cell-based assay relative to vidarabine. The format is functional. The method, boiled down: as §1
Data set [10] has as its system Human alphaherpesvirus 1. Nature of the data set: Antiviral activity against Herpes simplex virus 1 assessed as plaque reduction at 1.75 x 10^-5 M by cell-based assay relative to control. The format is functional. The method, boiled down:
as §1

Data set [11] relates to Human alphaherpesvirus 1. Nature of the data set: Antiviral activity against Herpes simplex virus 1 assessed as plaque reduction at 1.75 x 10^-5 M by cell-based assay relative to vidarabine. Type of data set: functional. The method in brief:
as §1

Data set [12] deals with Human alphaherpesvirus 2. Nature of the data set: Antiviral activity against Herpes simplex virus 2 Magill infected in guinea pig assessed as cured animal at 10% compound concentration treated intravaginally bid for 4 days measured on day 16 post-infection. The format is functional, organism-based. The method in brief:
(§2)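 Animals were infected intravaginally with 1 × 10^2.82 PFU in 0.1 mL. Drug ointments were given intravaginally starting 4 h postinfection, then twice daily for 4 days, filling the vagina. Clinical signs were scored as animals positive/infected. Cure meant no symptoms, or symptoms healed by day 16 postinfection; it was reported as cured/infected.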

Data set [13] deals with Human alphaherpesvirus 2. Nature of the data set: Antiviral activity against Herpes simplex virus 2 Magill infected in guinea pig assessed as prevention of inflammation at 10% compound concentration treated intravaginally bid for 4 days measured on day 16 post-infection. Type of data set: functional, organism-based. The method in brief: as §2
The test system of data set [14] is Human alphaherpesvirus 2. Nature of the data set: Antiviral activity against Herpes simplex virus 2 Magill infected in guinea pig assessed as prevention of vesiculation of labia and vulva at 10% compound concentration treated intravaginally bid for 4 days measured on day 16 post-infection. The format is functional, organism-based. The method, boiled down: as §2

For data set [15], the system named is Human alphaherpesvirus 2. Nature of the data set: Antiviral activity against Herpes simplex virus 2 Magill infected in guinea pig assessed as prevention of vaginal discharge at 10% compound concentration treated intravaginally bid for 4 days measured on day 16 post-infection. Type of data set: functional, organism-based. The method, boiled down: as §2
Data set [16] relates to Human alphaherpesvirus 2. Nature of the data set: Antiviral activity against Herpes simplex virus 2 Magill infected in guinea pig assessed as prevention of paralysis at 10% compound concentration treated intravaginally bid for 4 days measured on day 16 post-infection. The format is functional, organism-based. The method in brief:
as §2

In data set [17] the test system is Human alphaherpesvirus 2. Nature of the data set: Antiviral activity against Herpes simplex virus 2 Magill infected in guinea pig assessed as prevention of death at 10% compound concentration treated intravaginally bid for 4 days measured on day 16 post-infection. Type of data set: functional, organism-based. The method, boiled down: as §2
The test system of data set [18] is Human alphaherpesvirus 1. Nature of the data set: Antiviral activity against Herpes simplex virus 1 assessed as plaque reduction at 1.76 x 10^-5 M by cell-based assay relative to control. The format is functional. The method in brief: as §1

≈ marks a conversion by molar mass, not a printed value. Calls of active or inactive are those of the source. No cut-off for these calls is given here.

In the case of `CC(=O)O[C@H]1[C@H](O)[C@@H](CO)O[C@H]1n1cnc2c(N)ncnc21`, the solubility (commonly the concentration that dissolves in the medium under given conditions) in data set [1] (buffer) is listed as “soluble”. For the same compound, at Adenosine deaminase, the Stability result was “Stable”. In addition, the inhibition (usually the relative decrease from the control value, in per cent) at 1.7 µM turned out to be 0% with Human alphaherpesvirus 1 [2] and 60% with Human alphaherpesvirus 1 [4]. Besides, the inhibition at 17.1 µM in the data set on Human alphaherpesvirus 1 [3] turned out to be 90%.

For the compound `CC(C)(C)C(=O)OC[C@H]1O[C@@H](n2cnc3c(N)ncnc32)[C@@H](O)[C@@H]1OC(=O)C(C)(C)C`, the solubility in [1] (aqueous, read-out: solubility) was less than 10 µg/mL. On Adenosine deaminase, the Stability result is reported as “Stable”. Also, the inhibition at 16.7 µM in the data set on Human alphaherpesvirus 1 [5] turned out to be 0%; in the data set on Human alphaherpesvirus 1 [6], 100%.

In the case of `CCC(=O)OC[C@H]1O[C@@H](n2cnc3c(N)ncnc32)[C@@H](O)[C@@H]1OC(=O)CC`, in data set [1] (aqueous, read-out: solubility), the solubility worked out at 2300 µg/mL (≈ 6.06 mM). On Adenosine deaminase, the Stability entry is “Stable”. Further, the inhibition at 1.8 µM with Human alphaherpesvirus 1 [7] was found to be 0%; with Human alphaherpesvirus 1 [8], 23%. In the data set on Human alphaherpesvirus 1 [9], the inhibition at 17.6 µM is 76%.

`CC(=O)O[C@H]1[C@H](O)[C@H](n2cnc3c(N)ncnc32)O[C@@H]1CO`: the solubility entry in data set [1] (buffer) is recorded as “soluble”. Also, the Stability result at Adenosine deaminase is “Unstable”. The inhibition at 1.7 µM in the data set with Human alphaherpesvirus 1 [2] amounted to 9%; in the data set on Human alphaherpesvirus 1 [4], 36%. Also, the inhibition at 17.1 µM with Human alphaherpesvirus 1 [3] came out at 87%.

`CC(C)C(=O)O[C@H]1[C@H](O)[C@H](n2cnc3c(N)ncnc32)O[C@@H]1CO`: in data set [1] (buffer), the solubility entry is “soluble”. In addition, at Adenosine deaminase, the Stability result is recorded as “Unstable”. Moreover, the inhibition at 17.5 µM in the data set on Human alphaherpesvirus 1 [10] came out at 99%; in the data set on Human alphaherpesvirus 1 [11], 90%. Besides, the inhibition at 1.8 µM in the data set on Human alphaherpesvirus 1 [7] was 26%; with Human alphaherpesvirus 1 [8] it was 60%.

`Nc1ncnc2c1ncn2[C@@H]1O[C@H](COP(=O)(O)O)[C@@H](O)[C@@H]1O`: the outcome in the data set with Human alphaherpesvirus 2 [12], in the data set with Human alphaherpesvirus 2 [13], in the data set on Human alphaherpesvirus 2 [14], in the data set on Human alphaherpesvirus 2 [15], in the data set with Human alphaherpesvirus 2 [16] and with Human alphaherpesvirus 2 [17] was Active.

Consider `CCC(=O)O[C@H]1[C@H](O)[C@H](n2cnc3c(N)ncnc32)O[C@@H]1CO`, for which the solubility result in data set [1] (buffer) is “soluble”. Further, at Adenosine deaminase, the Stability result is “Unstable”. The inhibition at 1.8 µM stood at 5% with Human alphaherpesvirus 1 [7] and 36% in the data set on Human alphaherpesvirus 1 [8]. Further, the results for the inhibition at 17.6 µM in the data set with Human alphaherpesvirus 1 [18] and with Human alphaherpesvirus 1 [9] were 80% and 87%, respectively.

The values are drawn from ChEMBL document CHEMBL3228031, “Prodrugs of 9-(beta-D-arabinofuranosyl)adenine 2. Synthesis and evaluation of a number of 2',3'- and 3',5'-di-O-acyl derivatives” (J Med Chem, 1979).
